The pKi is −log10 of the Ki, conventionally taken in molar units. A low value points to a high Ki.

Consider twelve compounds from ChEMBL document CHEMBL1944504, “Toward the definition of stereochemical requirements for MT2-selective antagonists and partial agonists by studying 4-phenyl-2-propionamidotetralin derivatives” (J Med Chem, 2011).

Test [1] can be described thus: Displacement of 2-[125I]iodomelatonin from human MT1 receptor expressed in […] NIH3T3 cells after 90 mins. The test is classed as cell-based. In short, it runs like this: (§1)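 Competition binding on membranes from NIH3T3 cells expressing the cloned human receptor (5−10 μg protein per tube). Incubation with 100 pM 2-[¹²⁵I]iodomelatonin for 90 min at 37 °C in 50 mM Tris-HCl, pH 7.4. Melatonin was tested at 10⁻¹⁰−10⁻⁶ M; nonspecific binding was defined with 10 μM melatonin. IC₅₀ came from nonlinear fitting and was converted to pKi by Cheng−Prusoff; values are means of ≥3 independent duplicate determinations.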

Test [2] in a line: Antagonist activity at human MT1 receptor expressed in […] NIH3T3 cells after 30 mins by [35S]GTPgammaS binding assay relative to melatonin. The test is classed as functional. In general terms: GTPγS is a poorly hydrolysed GTP analogue; its binding reports G protein activation.
Test [3] can be described thus: Displacement of 2-[125I]iodomelatonin from human MT2 receptor expressed in […] NIH3T3 cells after 90 mins. The test is classed as cell-based. Put shortly: as §1
Test [4] in a line: Antagonist activity at human MT2 receptor expressed in […] NIH3T3 cells after 30 mins by [35S]GTPgammaS binding assay relative to melatonin. Format: functional.
Test [5] in a line: Partial agonist activity at human MT2 receptor expressed in […] NIH3T3 cells after 30 mins by [35S]GTPgammaS binding assay relative to melatonin. The test is classed as functional.
Test [6] in a line: Partial agonist activity at human MT1 receptor expressed in […] NIH3T3 cells after 30 mins by [35S]GTPgammaS binding assay relative to melatonin. Format: functional.

`CCC(=O)N[C@@H]1Cc2ccccc2[C@@H](c2ccccc2)C1`: the pKi in test [1] came out at 5.67; in test [3], 6.1. Also, the Intrinsic activity in test [2] is given as -0.23; in test [4], -0.14.
Consider `CCC(=O)N[C@@H]1Cc2ccccc2[C@H](c2ccccc2)C1`, for which the pKi in test [1] stood at 7.02; in test [3], 9.26. Further, the figures for the Intrinsic activity in test [2] and in test [5] were 0.15 and 0.45, respectively.
In the case of `CCC(=O)N[C@H]1Cc2ccccc2[C@H](c2ccccc2)C1`, the pKi turned out to be 6.89 in test [1] and 8.02 in test [3]. Further, the Intrinsic activity in test [6] stood at 0.33; in test [5], 0.48.
As for `CCC(=O)N[C@H]1Cc2ccccc2[C@@H](c2ccccc2)C1`, the pKi in test [1] is listed as 6.59; in test [3], 7.01. The Intrinsic activity in test [2] is 0.06; in test [4], 0.11.
For the compound `CCC(=O)N[C@@H]1Cc2c(OC)cccc2[C@H](c2ccccc2)C1` (racemic), the pKi in test [1] is listed as 7.83; in test [3], 10.22. Moreover, the results for the Intrinsic activity in test [2] and in test [5] were 0.2 and 0.44, respectively.
With `CCC(=O)N[C@H]1Cc2c(OC)cccc2[C@H](c2ccccc2)C1` (racemic), the pKi is reported as 7.04 in test [1] and 9.71 in test [3]. For the same compound, the results for the Intrinsic activity in test [2] and in test [4] were 0.02 and 0.21, respectively.
Take `CCC(=O)N[C@@H]1Cc2c(Br)cccc2[C@H](c2ccccc2)C1` (racemic): the figures for the pKi in test [1] and in test [3] were 7.99 and 10.85, respectively. Moreover, the Intrinsic activity in test [6] was 0.49; in test [5], 0.65.
As for `CCC(=O)N[C@@H]1Cc2ccccc2[C@H](c2ccccc2)C1` (racemic), the pKi worked out at 7.12 in test [1] and 9.16 in test [3]. For the same compound, the Intrinsic activity came out at 0.23 in test [2] and 0.46 in test [5].
As for `CCC(=O)N[C@H]1Cc2ccccc2[C@H](c2ccccc2)C1` (racemic), the pKi in test [1] was 6.65; in test [3], 8.06. The Intrinsic activity in test [6] is reported as 0.41; in test [5], 0.4.
Turning to `CCC(=O)NC1=Cc2ccccc2C(c2ccccc2)C1` (racemic), the pKi was determined as 7.3 in test [1] and 7.43 in test [3]. Also, the Intrinsic activity in test [2] amounted to 0.14; in test [5] it was 0.59.
Regarding `CCC(=O)NC1=Cc2c(OC)cccc2C(c2ccccc2)C1` (racemic), the figures for the pKi in test [1] and in test [3] were 6.74 and 7.11, respectively. The Intrinsic activity amounted to 0.32 in test [6] and 0.49 in test [5].
For the compound `CCC(=O)NCC1=Cc2ccccc2C(c2ccccc2)C1` (racemic), the pKi in test [1] is 7.69; in test [3] it was 8.46. Moreover, the Intrinsic activity turned out to be 0.01 in test [2] and 0.02 in test [4].
